One compound from ChEMBL document CHEMBL1255256, “Bobel-24 activity against Cryptosporidium parvum in cell culture and in a SCID mouse model” (Antimicrob Agents Chemother, 2008) can be followed below.

For data set [1], the system named is Cryptosporidium parvum. The data set can be described thus: Antimicrobial activity against Cryptosporidium parvum infected in SCID mouse assessed as decrease in oocyst shedding at 250 mg/kg/day, po for 2 weeks and measured 3 to 7 days after treatment. Type of data set: functional, organism-based. The essentials:
(§1)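 Female C.B-17 SCID mice, 7 weeks old, infected orally with 1 × 10^7 oocysts in PBS; chronic infection allowed for 25 days. Compound suspended with polyvinylpyrrolidone, given orally at 250 (n=10) or 125 (n=10) mg/kg/day for 2 weeks; controls were PVP in water and untreated mice. Oocysts per 50 μl concentrated feces counted by IIF every 3 days; ANOVA with LSD.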

Data set [2] relates to Cryptosporidium parvum. The data set can be described thus: Antimicrobial activity against Cryptosporidium parvum infected in SCID mouse assessed as decrease in oocyst shedding at 125 mg/kg/day, po for 2 weeks and measured 3 to 7 days after treatment. It is filed as functional, organism-based. The essentials: as §1
In data set [3] the test system is Cryptosporidium parvum. Nature of the data set: Antiparasitic activity against Cryptosporidium parvum infected into human HCT-8 cells assessed as growth inhibition at 90 uM after 48 hrs. Type of data set: functional. As to conditions: HCT-8, 48 h, read-out: GI. The essentials:
(§2)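 Confluent HCT-8 monolayers inoculated with 8 × 10^5 excysted oocysts/ml, then infected cells treated with 90 μM compound (DMSO stock diluted in PBS) at 37°C in 5% CO2 (24 h per table footnote; 48 h per text). Fixed cells stained with rhodamine-labeled C3C3 mAb; meronts and gamonts counted in 30 fields/well, four replicate wells; percent inhibition and inhibition score versus medium control.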

In data set [4] the test system is Cryptosporidium parvum. Nature of the data set: Antiparasitic activity against Cryptosporidium parvum sprozoites assessed as growth inhibition at 90 uM after 48 hrs. Type of data set: functional. As to conditions: read-out: GI. An outline of the steps: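 Excysted sporozoite suspension incubated with 90 μM compound at 37°C for 30 min, then used to infect confluent HCT-8 monolayers. Developmental stages counted after rhodamine-C3C3 mAb staining, 30 fields/well, four replicate wells; percent inhibition versus medium control and inhibition score.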

The subject of data set [5] is Cryptosporidium parvum. The data set can be described thus: Antimicrobial activity against Cryptosporidium parvum DE infected in HCT8 cells assessed as growth inhibition at 90 uM after 24 hrs. Type of data set: functional. As to conditions: HCT-8, 24 h, read-out: GI. The essentials:
as §2

Data set [6] concerns Cryptosporidium parvum. The data set can be described thus: Antimicrobial activity against Cryptosporidium parvum infected in HCT8 cells assessed as growth inhibition rate at 22 to 90 uM after 48 hrs. Type of data set: functional, organism-based. As to conditions: HCT-8. An outline of the steps: (§3)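 HCT-8 monolayers inoculated with 8 × 10^5 oocysts/ml, then incubated with 90, 45 or 22 μM compound (DMSO stock diluted in PBS). Fixed cultures stained with rhodamine-C3C3 mAb; developmental stages (meronts, gamonts) counted per field over 30 fields, mean of four replicate wells ± SD; percent growth inhibition versus medium and inhibition score (0–4).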

The subject of data set [7] is Cryptosporidium parvum. Nature of the data set: Antimicrobial activity against Cryptosporidium parvum infected in SCID mouse assessed as decrease in oocyst shedding at 125 mg/kg/day, po for 2 weeks and measured every 3 days during treatment. Type of data set: functional, organism-based. The essentials: as §1
Data set [8] relates to Cryptosporidium parvum. The data set can be described thus: Antiparasitic activity against Cryptosporidium parvum infected into human HCT-8 cells assessed as growth inhibition at 22 uM after 48 hrs. Type of data set: functional. As to conditions: HCT-8, 48 h, read-out: GI. An outline of the steps:
as §3

Data set [9] concerns Cryptosporidium parvum. Nature of the data set: Antimicrobial activity against Cryptosporidium parvum infected in HCT8 cells assessed as decrease in parasite count at 22 to 90 uM after 48 hrs. Type of data set: functional, organism-based. As to conditions: HCT-8. An outline of the steps:
as §3

For the next data set, the system named is HCT-8. The data set can be described thus: Cytotoxicity against human HCT8 cells assessed as cell viability by MTT assay. Type of data set: cell-based. An outline of the steps:
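HCT-8 cells exposed to compound and viability measured by MTT assay as percent viable cells.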
(Tetrazolium dyes change colour on reduction, which living cells bring about.)

The subject of data set [10] is Cryptosporidium parvum. Nature of the data set: Antiparasitic activity against Cryptosporidium parvum infected into human HCT-8 cells assessed as growth inhibition at 45 uM after 48 hrs. It is filed as functional. As to conditions: HCT-8, 48 h, read-out: GI. An outline of the steps: as §3
Data set [11] relates to Cryptosporidium parvum. The data set can be described thus: Antimicrobial activity against Cryptosporidium parvum infected in HCT8 cells assessed as growth inhibition at 90 uM pretreated for 30 min before infection measured after 48 hrs. Type of data set: functional. As to conditions: HCT-8, read-out: GI. The essentials:
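HCT-8 cells preincubated with 90 μM compound at 37°C for 30 min, then infected with excysted oocysts (8 × 10^5/ml). Meronts and gamonts counted after rhodamine-C3C3 mAb staining, 30 fields/well, four replicate wells; percent inhibition versus medium control and inhibition score.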

Activity calls are given as the source filed them. The rule behind the calls is not given here.

`Oc1c(I)cc(I)cc1I`: the result in the data set with Cryptosporidium parvum [1] and in the data set on Cryptosporidium parvum [2] was inactive. Also, the inhibition of growth at 90 µM in the data set with Cryptosporidium parvum [3] was determined as 96.5%; with Cryptosporidium parvum [4], 27.8%; in the data set on Cryptosporidium parvum [5], 99.6%; with Cryptosporidium parvum [11], 36%. The Activity result in the data set with Cryptosporidium parvum [6] is “Dose-dependent effect”; in the data set with Cryptosporidium parvum [9] it was “Dose-dependent effect”; with HCT-8, “Non-toxic”. Moreover, the result in the data set with Cryptosporidium parvum [7] was Active. Besides, the inhibition of growth at 22 µM with Cryptosporidium parvum [8] turned out to be 50.1%. Also, the inhibition of growth at 45 µM with Cryptosporidium parvum [10] came to 92.5%.
